# Measured values of several laboratories.
# Compare with care: the assays were run in different laboratories.
# Effect on: microbial growth
Structure (SMILES),organism,assay,system,conditions,quantity,value
OC(Cn1cncn1)(Cn1cncn1)c1ccc(F)cc1F,Lodderomyces parapsilosis,broth dilution,,24 h,MIC90,0.5 µg/mL
C[C@@H]1[C@H](O)[C@@H](C)/C=C/C=C/C=C/C=C/C=C/C=C/C=C/[C@H](O[C@@H]2O[C@H](C)[C@@H](O)[C@H](N)[C@@H]2O)C[C@@H]2O[C@](O)(C[C@@H](O)C[C@@H](O)[C@H](O)CC[C@@H](O)C[C@@H](O)CC(=O)O[C@H]1C)C[C@H](O)[C@H]2C(=O)O,Lodderomyces parapsilosis,,,,MIC90,0.125 µg/mL
O=[N+]([O-])c1ccc(-c2nc3ccccc3[nH]2)cc1,Aspergillus niger,,ATCC16404,,MIC,512 µg/mL
C[C@@H](c1ncncc1F)[C@](O)(Cn1cncn1)c1ccc(F)cc1F,Lodderomyces parapsilosis,,,,MIC90,0.016 µg/mL
O=C(Nc1ccccc1-c1ccc(F)c(F)c1)c1nccnc1C(F)(F)F,Alternaria porri,,,,EC50,0.04 µg/mL
CCCCCCCCCCCCCCN1CCNCC1,Lodderomyces parapsilosis,broth dilution,ATCC22019,48 h,MIC,0.975 µg/mL
CN(C)c1ccc(-c2nc3ccccc3[nH]2)cc1,Aspergillus niger,,ATCC16404,,MIC,512 µg/mL
CCCCCCCCCCCN1CCN(CC(O)(Cn2cncn2)c2ccc(F)cc2F)CC1 (centres unmarked),Lodderomyces parapsilosis,broth dilution,ATCC22019,48 h,MIC,0.24 µg/mL
COc1ccc(-c2nc3ccccc3[nH]2)cc1O,Aspergillus niger,,ATCC16404,,MIC,512 µg/mL
CCCCCCCCCN1CCN(CC(O)(Cn2cncn2)c2ccc(F)cc2F)CC1 (centres unmarked),Lodderomyces parapsilosis,broth dilution,ATCC22019,48 h,MIC,0.24 µg/mL
CC(=O)N1CCN(c2ccc(OCC3COC(Cn4ccnc4)(c4ccc(Cl)cc4Cl)O3)cc2)CC1 (centres unmarked),Lodderomyces parapsilosis,,,,MIC90,0.125 µg/mL
